Source: PubChem BioAssay (several laboratories)
MPTP block = permeability transition pore inhibition | isolated mouse mitochondria, Ca2+ swelling absorbance, 30 min | inhibition, % at 10 µM | 1.4% of 360,000 active | AID 602449;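 active means inhibition of 50% or more, scaled per plate between neutral and stimulator controls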;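 further: 0% = DMSO wells given calcium and 100% = 1 mM EGTA wells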
SKN-1 block = inhibitors of C. elegans SKN-1. C. elegans VP596 Pgst-4::GFP/RFP ratio, acrylamide-induced, 24 h. inhibition, % at 21.8 µM. 0.49% of 360,000 active;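 active means interference check ratio from 0.5 to 1.5 plus GFP to RFP signal ratio inhibition reaching or exceeding a fixed threshold, cut at about 30% in these data, passing the limit was not always enough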
NR3A LBD binder = modulates the human NR3A ligand-binding domain; NR3A LBD differential scanning fluorimetry, Tm shift; 0% = protein alone, 100% = glycine-bound protein; Tm shift relative to glycine control, % at 25 µM; 2.5% of 340,000 active; AID 1259313;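 active means melting temperature shift of at least 10% of the positive control shift, at one fixed dose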
ADAM10 inh = inhibitors of human ADAM10 | O14672 | recombinant ADAM10, EDANS/DABCYL FRET peptide cleavage, 3 h | inhibition, % at 7 µM | 0.62% of 370,000 active | AID 720582;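 active means inhibition above a per-campaign cutoff equal to the mean of compounds falling between control-based bounds plus 3 SD, cut at about 20% in these data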;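 further: 0% = DMSO wells while the 100% control is not disclosed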
ADAM17 inh = ADAM17 inhibition, QFRET primary screen | P78536 | recombinant ADAM17, EDANS/DABCYL FRET peptide cleavage | inhibition, % at 6.95 µM | 0.83% of 370,000 active | AID 720648;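 active means inhibition above the mean of compounds lying between control limits plus 3 SD, set per campaign, cut at about 8.5% in these data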;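 further: 0% = DMSO-only wells as the low control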
Target sequence (P78536 215-824 limits assumed): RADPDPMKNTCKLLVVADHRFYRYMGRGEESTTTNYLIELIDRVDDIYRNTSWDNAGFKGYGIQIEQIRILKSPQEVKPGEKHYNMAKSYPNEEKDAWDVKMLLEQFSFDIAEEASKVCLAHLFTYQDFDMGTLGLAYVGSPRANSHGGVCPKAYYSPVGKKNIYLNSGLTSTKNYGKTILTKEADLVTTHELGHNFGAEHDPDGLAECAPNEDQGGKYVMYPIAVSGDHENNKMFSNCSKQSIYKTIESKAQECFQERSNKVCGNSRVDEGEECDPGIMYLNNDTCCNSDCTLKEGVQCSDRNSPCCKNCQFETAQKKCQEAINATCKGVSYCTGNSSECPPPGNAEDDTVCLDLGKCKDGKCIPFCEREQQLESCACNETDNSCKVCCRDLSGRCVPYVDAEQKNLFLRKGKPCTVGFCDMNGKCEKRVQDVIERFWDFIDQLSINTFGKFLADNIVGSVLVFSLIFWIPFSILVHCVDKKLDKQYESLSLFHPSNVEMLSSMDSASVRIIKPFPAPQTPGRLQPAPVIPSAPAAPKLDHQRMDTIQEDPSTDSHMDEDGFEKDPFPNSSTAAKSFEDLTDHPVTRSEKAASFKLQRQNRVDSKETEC
MT1-MMP act inh = inhibitors of human MT1-MMP activation | AID 651647 | 0.061% of 360,000 active | P50281 | GFP/RFP ratio change, % at 20 µM | HT1080 RFP-PRO-GFP cells, GFP/RFP ratio fluorescence, overnight; percent of plate control window, DMSO zero;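 active means GFP/RFP ratio change of at least 30% with cell ATP level not reduced by more than half and red fluorescence within 50% of control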
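Material – HT1080 RFP-PRO-GFP cells · Control set – DMSO wells and RFP-L50D-GFP cells · Incubation – overnight cell settling, then overnight compound exposure, 37 °C, 5% CO2 · Compound dosing – single-point 20 µM compound, 1% DMSO · Read-out – GFP/RFP fluorescence ratio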
MPTP counter = Rhodamine 123 counter-screen of mitochondrial pore hits | shares compounds with MPTP block | isolated mitochondria, membrane potential, Rhodamine 123 fluorescence | inhibition, % at 10 µM | 78% of 5,000 active; in the data active means inhibition above about 22%;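 further: 0% = DMSO vehicle and 100% = positive control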
MPTP swell DR = MPTP inhibition, dose response swelling confirmation; shares compounds with MPTP block; isolated mitochondria swelling, absorbance; IC50, µM; 58% of 780 active; AID 651561; in the data active means IC50 below about 20 µM
MPTP counter DR = MPTP inhibitor counter-screen activity, dose response | shares compounds with MPTP block | isolated mitochondria counterscreen, fluorescence read-out | IC50, µM | 49% of 780 active | AID 651564; in the data active means IC50 below about 80 µM
Numbers without * were called inactive; i = inactive; · = not tested or not shown. Only some compounds are listed: those with a hit (about 4.7% of all), similar ones and a draw of the others.

SMILES	MPTP block	SKN-1 block	NR3A LBD binder	ADAM10 inh	ADAM17 inh	MT1-MMP act inh	MPTP counter	others
N#C/C(=C\c1c[nH]c2ccccc12)C(N)=O	0	18	-4	-2	1	-3	·
Cc1nc2c(OCc3cccc(Cl)c3)cccn2c1N(C)Cc1cccs1	71*	5	·	-4	0	·	86*
CCC(Oc1ccccc1)C(=O)Nc1nnc(S(=O)(=O)N2CCCC2)s1 (configuration not stated)	85*	33	-5	-7	-2	-1	20*
COc1ccc(-c2cc(C(=O)N/N=C/c3ccc4c(c3)OCO4)c3ccccc3n2)c(OC)c1	-1	16	-3	-113	-55	-5	·
CCOCCCn1c(SCC(=O)N2CCOCC2)nc2ccccc2c1=O	0	8	1	1	-5	-2	·
CSc1nc(Oc2ccc(F)cc2F)cc(C(F)(F)F)n1	0	-18	3	8	2	1	·
CCN(CC)CCOc1ccc(/C(=C(/Cl)c2ccccc2)c2ccccc2)cc1	98*	11	4	2	0	-8	-2	MPTP swell DR=19*;MPTP counter DR=43*
CC(c1ccccc1)N1C(=O)/C(=C/c2ccncc2)SC1=S (configuration not stated)	70*	5	7	8	0	4	29*
Cc1nc2nc(C)n(CCN3CCOCC3)c(=O)c2c(-c2cccc([N+](=O)[O-])c2)c1C(=O)CCCCCCCCCCN1CCC(c2ccccc2)(c2ccccc2)CC1	59*	15	-8	4	7	-12	107*
CC1CC(C)CN(C(=O)CSc2nc3ccsc3c(=O)n2Cc2ccccn2)C1 (configuration not stated)	-2	3	-2	-7	-8	-1	·
C/C(=N\Nc1ccc([N+](=O)[O-])cc1)c1ccc(C#N)cc1	28	22	9	5	0	9	·
CCCCCCC#Cc1cncc(C(=O)NNC(=O)Nc2cc(Cl)cc(Cl)c2)c1	55*	16	16*	6	1	3	55*
CN1CCN(NC(=O)Nc2cc(Cl)cc(Cl)c2)CC1	90*	1	-1	-1	-4	2	91*
CCOCCCNCc1cn(-c2ccc(F)cc2F)nc1-c1ccccc1C	58*	9	0	-3	-4	-1	-2	MPTP swell DR=15*;MPTP counter DR=60*
Cc1ccc(Nc2n[nH]c(C)c2[N+](=O)[O-])cc1	1	11	2	2	-2	2	·
NCC12CC3CC(CC(O)(C3)C1)C2	2	0	0	0	2	3	·
Cc1cc(Cn2nc(-c3ccccc3)cc2C(=O)NCc2cccc(C(F)(F)F)c2)on1	63*	-2	6	0	4	2	98*
O=C(Nc1ccc(S(=O)(=O)NC2=NCCCCC2)cc1)c1ccc(Cl)c([N+](=O)[O-])c1	-2	-14	-3	-8	3	-2	·
Cc1cc2c(NC(=O)Nc3ccc(C(F)(F)F)cc3)cccc2nn1	86*	5	4	6	0	8	85*
CN1C(=O)c2cccc(NCCCCCCN3C(=O)c4ccccc4C3=O)c2C1=O	108*	-8	0	-2	-4	-18	94*
Oc1ccc(-c2nnc(-c3ccc(O)cc3)nn2)cc1	7	-13	7	-5	0	5	·
COc1ccc(CCNCC(=O)Nc2ccc(C)c(S(=O)(=O)N(C)C)c2)cc1	68*	0	0	-4	-2	1	-3	MPTP swell DR=i;MPTP counter DR=74*
COC(=O)c1ccc(C(=O)OC)c(NC(=O)CCS(=O)(=O)Cc2ccccc2)c1	-1	13	0	-16	-6	-3	·
